# System: Staphylococcus aureus
# Experiment: Antibacterial activity against Staphylococcus aureus ACH-0204 isolate with gyrA Ser84Leu mutant after 24 hrs by broth microdilution method
# Type: functional
# Conditions: not given
# Method in brief: (§1)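 Broth microdilution per CLSI guidelines. MIC taken as the lowest concentration preventing visible growth at 24 h. Each MIC determined at least twice.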
row,Structure (SMILES),MIC [µg/mL]
1,CC[n+]1c(-c2ccccc2)c2cc(N)ccc2c2ccc(N)cc21.[Br-] [HOMIDIUM BROMIDE],4
2,COc1c(N2C[C@@H]3CCCN[C@@H]3C2)c(F)cc2c(=O)c(C(=O)O)cn(C3CC3)c12 [MOXIFLOXACIN],0.125

# System: Staphylococcus aureus
# Experiment: Antibacterial activity against Staphylococcus aureus ATCC 33591 isolate after 24 hrs by broth microdilution method
# Type: functional
# Conditions: ATCC 33591, 24 h
# Method in brief: as §1
row,Structure (SMILES),MIC [µg/mL]
1,CC[n+]1c(-c2ccccc2)c2cc(N)ccc2c2ccc(N)cc21.[Br-] [HOMIDIUM BROMIDE],16

# System: Staphylococcus aureus
# Experiment: Antibacterial activity against Staphylococcus aureus ACH-0216 isolate with grlA Ser80Phe mutant after 24 hrs by broth microdilution method
# Type: functional
# Conditions: not given
# Method in brief: as §1
row,Structure (SMILES),MIC [µg/mL]
1,CC[n+]1c(-c2ccccc2)c2cc(N)ccc2c2ccc(N)cc21.[Br-] [HOMIDIUM BROMIDE],4
2,COc1c(N2C[C@@H]3CCCN[C@@H]3C2)c(F)cc2c(=O)c(C(=O)O)cn(C3CC3)c12 [MOXIFLOXACIN],0.25

# System: Staphylococcus aureus
# Experiment: Antibacterial activity against Staphylococcus aureus ACH-0218 isolate with grlA Glu84Lys mutant after 24 hrs by broth microdilution method
# Type: functional
# Conditions: not given
# Method in brief: as §1
row,Structure (SMILES),MIC [µg/mL]
1,CC[n+]1c(-c2ccccc2)c2cc(N)ccc2c2ccc(N)cc21.[Br-] [HOMIDIUM BROMIDE],16
2,COc1c(N2C[C@@H]3CCCN[C@@H]3C2)c(F)cc2c(=O)c(C(=O)O)cn(C3CC3)c12 [MOXIFLOXACIN],0.25

# System: Staphylococcus aureus
# Experiment: Antibacterial activity against Staphylococcus aureus ACH-0186 isolate with gyrA Ser84Leu and grlA Ser80Phe, Ala116Val mutant after 24 hrs by broth microdilution method
# Type: functional
# Conditions: not given
row,Structure (SMILES),MIC [µg/mL]
1,CC[n+]1c(-c2ccccc2)c2cc(N)ccc2c2ccc(N)cc21.[Br-] [HOMIDIUM BROMIDE],1
2,COc1c(N2C[C@@H]3CCCN[C@@H]3C2)c(F)cc2c(=O)c(C(=O)O)cn(C3CC3)c12 [MOXIFLOXACIN],16

# System: Staphylococcus aureus
# Experiment: Antibacterial activity against Staphylococcus aureus ACH-0206 isolate with gyrA Ser84Leu mutant after 24 hrs by broth microdilution method
# Type: functional
# Conditions: not given
# Method in brief: as §1
row,Structure (SMILES),MIC [µg/mL]
1,CC[n+]1c(-c2ccccc2)c2cc(N)ccc2c2ccc(N)cc21.[Br-] [HOMIDIUM BROMIDE],4
2,COc1c(N2C[C@@H]3CCCN[C@@H]3C2)c(F)cc2c(=O)c(C(=O)O)cn(C3CC3)c12 [MOXIFLOXACIN],0.125

# System: Staphylococcus aureus
# Experiment: Antibacterial activity against Staphylococcus aureus ACH-0221 isolate with gyrA Ser84Leu mutant after 24 hrs by broth microdilution method
# Type: functional
# Conditions: not given
# Method in brief: as §1
row,Structure (SMILES),MIC [µg/mL]
1,CC[n+]1c(-c2ccccc2)c2cc(N)ccc2c2ccc(N)cc21.[Br-] [HOMIDIUM BROMIDE],16
2,COc1c(N2C[C@@H]3CCCN[C@@H]3C2)c(F)cc2c(=O)c(C(=O)O)cn(C3CC3)c12 [MOXIFLOXACIN],0.5

# System: Staphylococcus aureus
# Experiment: Antibacterial activity against Staphylococcus aureus BSA643 isolate with gyrA Ser84Leu and grlA Ser80Tyr, Glu84Gly mutant after 24 hrs by broth microdilution method
# Type: functional
# Conditions: not given
row,Structure (SMILES),MIC [µg/mL]
1,CC[n+]1c(-c2ccccc2)c2cc(N)ccc2c2ccc(N)cc21.[Br-] [HOMIDIUM BROMIDE],16
2,COc1c(N2C[C@@H]3CCCN[C@@H]3C2)c(F)cc2c(=O)c(C(=O)O)cn(C3CC3)c12 [MOXIFLOXACIN],16

# System: Staphylococcus aureus
# Experiment: Antibacterial activity against Staphylococcus aureus ACH-0201 isolate with gyrA Ser84Leu, Glu88Val and grlA Ser80Phe, Ala116Val mutant after 24 hrs by broth microdilution method
# Type: functional
# Conditions: not given
row,Structure (SMILES),MIC [µg/mL]
1,CC[n+]1c(-c2ccccc2)c2cc(N)ccc2c2ccc(N)cc21.[Br-] [HOMIDIUM BROMIDE],2
2,COc1c(N2C[C@@H]3CCCN[C@@H]3C2)c(F)cc2c(=O)c(C(=O)O)cn(C3CC3)c12 [MOXIFLOXACIN],16

# System: Staphylococcus aureus
# Experiment: Antibacterial activity against Staphylococcus aureus ACH-0231 isolate with gyrA Ser84Leu, Glu88Lys and grlA Ser80Tyr, Glu84Gly mutant after 24 hrs by broth microdilution method
# Type: functional
# Conditions: not given
row,Structure (SMILES),MIC [µg/mL]
1,CC[n+]1c(-c2ccccc2)c2cc(N)ccc2c2ccc(N)cc21.[Br-] [HOMIDIUM BROMIDE],16
2,COc1c(N2C[C@@H]3CCCN[C@@H]3C2)c(F)cc2c(=O)c(C(=O)O)cn(C3CC3)c12 [MOXIFLOXACIN],32

# System: Staphylococcus aureus
# Experiment: Antibacterial activity against Staphylococcus aureus ATCC 700699 isolate with gyrA Ser84Leu, Glu409Lys and grlA Ser80Phe mutant after 24 hrs by broth microdilution method
# Type: functional
# Conditions: ATCC 700699, 24 h
row,Structure (SMILES),MIC [µg/mL]
1,CC[n+]1c(-c2ccccc2)c2cc(N)ccc2c2ccc(N)cc21.[Br-] [HOMIDIUM BROMIDE],> 64
2,COc1c(N2C[C@@H]3CCCN[C@@H]3C2)c(F)cc2c(=O)c(C(=O)O)cn(C3CC3)c12 [MOXIFLOXACIN],4

# System: Staphylococcus aureus
# Experiment: Antibacterial activity against Staphylococcus aureus BSA678 isolate with gyrA Ser84Leu, Ser85Pro and grlA Ser80Phe, Glu84Lys mutant after 24 hrs by broth microdilution method
# Conditions: not given
row,Structure (SMILES),MIC [µg/mL]
1,CC[n+]1c(-c2ccccc2)c2cc(N)ccc2c2ccc(N)cc21.[Br-] [HOMIDIUM BROMIDE],4
2,COc1c(N2C[C@@H]3CCCN[C@@H]3C2)c(F)cc2c(=O)c(C(=O)O)cn(C3CC3)c12 [MOXIFLOXACIN],> 64

# System: Staphylococcus aureus
# Experiment: Antibacterial activity against Staphylococcus aureus ACH-0129 isolate with gyrA Ser84Leu, Glu88Val and grlA Ser80Phe, Ala116Val mutant after 24 hrs by broth microdilution method
# Type: functional
# Conditions: not given
row,Structure (SMILES),MIC [µg/mL]
1,CC[n+]1c(-c2ccccc2)c2cc(N)ccc2c2ccc(N)cc21.[Br-] [HOMIDIUM BROMIDE],4
2,COc1c(N2C[C@@H]3CCCN[C@@H]3C2)c(F)cc2c(=O)c(C(=O)O)cn(C3CC3)c12 [MOXIFLOXACIN],8

# System: Staphylococcus aureus
# Experiment: Antibacterial activity against Staphylococcus aureus ACH-0126 isolate with gyrA Ser84Leu and grlA Ser80Phe mutant after 24 hrs by broth microdilution method
# Type: functional
# Conditions: not given
row,Structure (SMILES),MIC [µg/mL]
1,CC[n+]1c(-c2ccccc2)c2cc(N)ccc2c2ccc(N)cc21.[Br-] [HOMIDIUM BROMIDE],4
2,COc1c(N2C[C@@H]3CCCN[C@@H]3C2)c(F)cc2c(=O)c(C(=O)O)cn(C3CC3)c12 [MOXIFLOXACIN],4

# System: Staphylococcus aureus
# Experiment: Antibacterial activity against Staphylococcus aureus ATCC 29213 after 24 hrs by broth microdilution method
# Type: functional
# Conditions: ATCC 29213, 24 h
# Method in brief: as §1
row,Structure (SMILES),MIC [µg/mL]
1,CC[n+]1c(-c2ccccc2)c2cc(N)ccc2c2ccc(N)cc21.[Br-] [HOMIDIUM BROMIDE],4
2,COc1c(N2C[C@@H]3CCCN[C@@H]3C2)c(F)cc2c(=O)c(C(=O)O)cn(C3CC3)c12 [MOXIFLOXACIN],0.06

# System: Staphylococcus aureus
# Experiment: Antibacterial activity against Staphylococcus aureus NY2746 isolate with gyrA Ser84Leu and grlA Ser80Phe mutant after 24 hrs by broth microdilution method
# Type: functional
# Conditions: not given
row,Structure (SMILES),MIC [µg/mL]
1,CC[n+]1c(-c2ccccc2)c2cc(N)ccc2c2ccc(N)cc21.[Br-] [HOMIDIUM BROMIDE],16
2,COc1c(N2C[C@@H]3CCCN[C@@H]3C2)c(F)cc2c(=O)c(C(=O)O)cn(C3CC3)c12 [MOXIFLOXACIN],8

# System: not listed separately
# Experiment: Inhibition of Staphylococcus aureus wild-type topoisomerase 4 decatenation activity assessed as unlinking of DNA microcircles from kinetoplast DNA
# Conditions: not given
# Method in brief: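 S. aureus topo IV reconstituted from His-purified recombinant GrlA and GrlB (E. coli BL21(DE3)pLysS expression), mixed 1:1 molar on ice 10 min. 0.1 μg catenated kDNA with 2 U enzyme, 30 min at 37°C in 1 mM ATP, 5 mM DTT, 5 mM MgCl2, 50 μg/ml BSA, 50 mM Tris-HCl pH 7.5, 250 mM potassium glutamate. Products on 1% agarose gel, ethidium-stained, quantitated; IC50 by nonlinear regression.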
row,Structure (SMILES),IC50 [µM]
1,COc1c(N2C[C@@H]3CCCN[C@@H]3C2)c(F)cc2c(=O)c(C(=O)O)cn(C3CC3)c12 [MOXIFLOXACIN],1

# System: Staphylococcus aureus
# Experiment: Antibacterial activity against Staphylococcus aureus ACH-0141 isolate with gyrA Ser84Leu, Glu88Val and grlA Ser80Phe, Ala116Val mutant after 24 hrs by broth microdilution method
# Type: functional
# Conditions: not given
row,Structure (SMILES),MIC [µg/mL]
1,CC[n+]1c(-c2ccccc2)c2cc(N)ccc2c2ccc(N)cc21.[Br-] [HOMIDIUM BROMIDE],4
2,COc1c(N2C[C@@H]3CCCN[C@@H]3C2)c(F)cc2c(=O)c(C(=O)O)cn(C3CC3)c12 [MOXIFLOXACIN],16

# System: Staphylococcus aureus
# Experiment: Antibacterial activity against Staphylococcus aureus ACH-0210 isolate with gyrA Ser84Leu and grlA Ser80Phe mutant after 24 hrs by broth microdilution method
# Type: functional
# Conditions: not given
row,Structure (SMILES),MIC [µg/mL]
1,CC[n+]1c(-c2ccccc2)c2cc(N)ccc2c2ccc(N)cc21.[Br-] [HOMIDIUM BROMIDE],2
2,COc1c(N2C[C@@H]3CCCN[C@@H]3C2)c(F)cc2c(=O)c(C(=O)O)cn(C3CC3)c12 [MOXIFLOXACIN],4

# System: not listed separately
# Experiment: Inhibition of Staphylococcus aureus […] topoisomerase 4 grlA S80F mutant decatenation activity assessed as unlinking of DNA microcircles from kinetoplast DNA
# Conditions: not given
# Method in brief: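 Recombinant S. aureus GrlA (Ser80Phe) and GrlB were mixed 1:1 molar on ice for 10 min. kDNA (0.1 μg) with 2 U enzyme, 30 min at 37°C, in 1 mM ATP, 5 mM MgCl2, 250 mM K-glutamate, 50 mM Tris pH 7.5. Reactions stopped with EDTA, run on 1% agarose-TBE and ethidium-stained, minicircles quantitated. IC50 by nonlinear regression.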
row,Structure (SMILES),IC50 [µM]
1,COc1c(N2C[C@@H]3CCCN[C@@H]3C2)c(F)cc2c(=O)c(C(=O)O)cn(C3CC3)c12 [MOXIFLOXACIN],11.9

# System: Staphylococcus aureus
# Experiment: Antibacterial activity against Staphylococcus aureus ACH-0203 isolate with gyrA Ser84Leu and grlA Ser80Phe, Ala116Val mutant after 24 hrs by broth microdilution method
# Type: functional
# Conditions: not given
# Method in brief: as §1
row,Structure (SMILES),MIC [µg/mL]
1,CC[n+]1c(-c2ccccc2)c2cc(N)ccc2c2ccc(N)cc21.[Br-] [HOMIDIUM BROMIDE],32
2,COc1c(N2C[C@@H]3CCCN[C@@H]3C2)c(F)cc2c(=O)c(C(=O)O)cn(C3CC3)c12 [MOXIFLOXACIN],32

# System: Staphylococcus aureus
# Experiment: Antibacterial activity against Staphylococcus aureus ACH-0192 isolate with gyrA Ser84Leu and grlA Ser80Phe, Ala116Val mutant after 24 hrs by broth microdilution method
# Type: functional
# Conditions: not given
row,Structure (SMILES),MIC [µg/mL]
1,CC[n+]1c(-c2ccccc2)c2cc(N)ccc2c2ccc(N)cc21.[Br-] [HOMIDIUM BROMIDE],2
2,COc1c(N2C[C@@H]3CCCN[C@@H]3C2)c(F)cc2c(=O)c(C(=O)O)cn(C3CC3)c12 [MOXIFLOXACIN],16

# From ChEMBL document CHEMBL1157373, “Dual targeting of DNA gyrase and topoisomerase IV: target interactions of heteroaryl isothiazolones in Staphylococcus aureus” (Antimicrob Agents Chemother, 2007)
